Arbovirus inh: arbovirus infection inhibition; arbovirus infection cell-based antiviral screen; AID 1251; actives 0.37% (n = 200,000); inhibition, % at 10 µM; in the data active = inhibition above about 30%
Wee1 degr inh: blocks degradation of human Wee1 kinase | P30291 | HeLa Luc-Wee1K328M stability, luciferase luminescence; 100% = proteasome inhibitor MG132 effect | reporter increase, % at 5 µM | actives 1.2% (n = 220,000) | AID 1321;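 active = activation above the mean of all tested compounds plus 3 SD, set per screening run, cut at about 8.8% in these data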;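 also: cells exposed to compound for 20 h before luminescence read; 0% = DMSO alone and 100% = MG132 at 30 µM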
RBBP9 inh: inhibitors of human serine hydrolase RBBP9; O75884; recombinant RBBP9, FP-Rh probe fluorescence polarization; inhibition, % at 7.94 µM; actives 0.2% (n = 220,000);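 active = inhibition above the campaign mean of all tested compounds plus 3 SD, cut at about 14% in these data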;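 also: plate controls were DMSO wells with RBBP9 for no effect and wells lacking RBBP9 protein for full effect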
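Test system: recombinant human RBBP9; Timing: 30 min then 45 min, 25 °C; Detection: fluorescence polarization; Control set: RBBP9 with DMSO as uninhibited control, no-protein wells as full inhibition; Compound dosing: one concentration, 7.94 µM nominal, 0.794% DMSO; Probe or stimulus: FP-Rh activity-based probe, 375 nM before mixing.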
Redox H2O2 prof: compounds producing H2O2 with reducing agent – biochemical, NIH compound library profiling, artefact control for MLSCN library redox annotation, primary screen. activation, % at 10 µM. AID 878. actives 0.03% (n = 200,000). DTT-dependent redox cycling H2O2, phenol red/HRP absorbance; 100% = 100 µM peroxide control, 0% = buffer;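 active = activation of at least 50% relative to the plate's high and low controls in the primary single-dose screen; inactive = activation below 50%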;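 also: compound incubated with DTT at 0.8 mM final as the reducing agent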
PKD1 inh: PKD1 (human) kinase inhibition; Q15139; PKD1 kinase fluorescence polarization assay; inhibition, % (test concentration not listed); actives 0.056% (n = 200,000); in the data active = inhibition above about 50%
p97 ATPase inh: blocks human p97 ATPase activity | P55072 | recombinant p97 ATPase, Kinase-Glo ATP luminescence, 3 h | inhibition, % at 8 µM | actives 0.42% (n = 220,000) | AID 1481; in the data active = inhibition above about 15%;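 also: 0% = DMSO vehicle and 100% = wells lacking enzyme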
Target sequence (P55072 whole entry, looked up): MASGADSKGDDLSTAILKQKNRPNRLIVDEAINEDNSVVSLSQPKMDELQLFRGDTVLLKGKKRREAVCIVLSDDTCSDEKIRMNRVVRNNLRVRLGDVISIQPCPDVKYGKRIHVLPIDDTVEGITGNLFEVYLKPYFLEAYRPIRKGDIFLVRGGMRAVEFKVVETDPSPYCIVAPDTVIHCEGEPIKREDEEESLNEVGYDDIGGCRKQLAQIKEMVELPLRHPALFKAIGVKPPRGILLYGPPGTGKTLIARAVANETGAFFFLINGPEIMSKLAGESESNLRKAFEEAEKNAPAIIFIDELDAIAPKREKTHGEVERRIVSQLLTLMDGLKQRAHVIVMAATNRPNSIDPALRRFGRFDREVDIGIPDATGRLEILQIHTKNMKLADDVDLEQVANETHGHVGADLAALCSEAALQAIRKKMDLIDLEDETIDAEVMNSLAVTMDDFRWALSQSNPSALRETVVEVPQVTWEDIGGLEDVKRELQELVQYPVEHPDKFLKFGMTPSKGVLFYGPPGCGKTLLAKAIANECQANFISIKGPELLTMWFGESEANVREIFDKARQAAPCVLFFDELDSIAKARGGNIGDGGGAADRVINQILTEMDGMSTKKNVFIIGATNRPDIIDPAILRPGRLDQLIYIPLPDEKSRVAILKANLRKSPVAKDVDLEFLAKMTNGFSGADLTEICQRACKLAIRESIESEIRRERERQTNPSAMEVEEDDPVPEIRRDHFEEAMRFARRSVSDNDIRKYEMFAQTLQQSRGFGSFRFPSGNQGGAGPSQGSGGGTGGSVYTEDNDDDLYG
Starred values were filed as active, the others as inactive; · = no result given. Sampled rows, rich in hits. Any-hit rate of the full collection: about 2.2%.

SMILES	Arbovirus inh	Wee1 degr inh	RBBP9 inh	Redox H2O2 prof	PKD1 inh	p97 ATPase inh
O=C(CN(C(=O)C1CSC(=O)C1)c1cccc(F)c1)NC1CCCC1 (stereo unspecified)	10.1	9.2*	-3.4	-0.7	0.2	-3.2
O=C(OCC(=O)c1c[nH]c2ccccc12)C1=COCCO1	-1.0	10.8*	-2.6	1.0	-0.2	2.4
O=C(O)CSCCOc1ccc(OCCSCC(=O)O)cc1	2.3	10.2*	1.5	-0.2	-3.8	4.2
CO/N=C/c1ccc(OC)c(Oc2nc(OC)cc(OC)n2)c1	-8.9	4.7	5.0	-2.1	-0.6	7.4
CC(C)COc1ccc(C(=O)Nc2sc3c(c2C(=O)O)CC(C)(C)OC3)cc1	60.7*	-1.4	-0.5	-0.4	0.1	3.2
C=CCn1c(SCC(=O)c2[nH]c(C)c(C(=O)OCC)c2C)nc2scc(-c3ccc(OC)c(OC)c3)c2c1=O	-38.8	9.4*	-3.8	-0.6	-1.1	-8.7
Cc1ccc(S(=O)(=O)N2CCN(S(=O)(=O)N3CCCCCC3)CC2)cc1	-4.8	-1.0	-6.2	-1.0	-2.6	6.2
Cc1cc(O)c(C(C)C)cc1NC(=O)c1cccc(Cl)c1	4.9	9.5*	-6.3	0.1	1.7	2.7
COc1ccc(Cl)cc1N(CC(=O)NC(C(C)C)C(C)C)S(C)(=O)=O	10.2	2.5	-6.0	0.0	-2.3	-0.6
Cc1nc(-c2ccccc2OC(F)(F)F)[nH]c(=O)c1Cl	·	9.2*	-4.8	·	·	-6.3
O=c1oc(-c2cccs2)nc2sc3c(c12)CCCC3	34.4*	3.5	-1.1	0.4	2.7	5.4
CC(C)(C)CC(=O)Nc1ccccc1N1CCN(c2ccccc2)CC1	5.6	10.8*	2.0	-1.2	6.3	-4.4
c1ccc(CNc2ncnc3c2oc2ccccc23)nc1	2.5	10.3*	0.4	19.1	6.3	2.1
N#Cc1c(NC(=O)CSc2nnc(-c3ccccc3)o2)sc2c1CCCC2	31.7*	2.0	6.1	1.7	-6.8	2.2
Cc1ccc(C(=O)OCC(=O)c2c[nH]c3ccccc23)cc1	7.1	2.0	-4.8	0.1	-9.5	-4.6
O=C(CSc1nnnn1C1CCCC1)NCc1cccs1	-3.5	-4.0	-1.6	-0.8	-8.2	3.5
CC[N+]1(C)CCC(=C2c3ccccc3CC(=O)c3sccc32)CC1 (stereo unspecified)	3.6	4.2	-3.6	12.9	9.2	5.4
CC(NC(=O)Nc1ccc([N+](=O)[O-])cc1)C(c1cccs1)N1CCCC1 (stereo unspecified)	-1.1	-3.2	-6.5	-0.2	0.4	3.7
CN1CCN(C(=O)CSc2nc(-c3ccco3)cc(C(F)(F)F)n2)CC1	-12.6	-1.7	1.1	-0.3	-8.0	4.2
Cc1ccc2c(c1)C1CCCC3C1N2CC(=O)N3Cc1ccccc1 (stereo unspecified)	32.2*	-0.3	7.9	0.3	-0.1	8.3
O=C1CCCCCCC1Sc1ccccc1[N+](=O)[O-] (stereo unspecified)	3.2	-1.3	-10.4	1.2	-6.7	-3.9
COc1ccc(-c2cn3cccnc3n2)cc1NC(=O)c1cc(OC)c(OC)c(OC)c1	-15.0	9.7*	-3.1	-0.9	-0.3	4.3
O=CN/C=C/c1cc(O)ccc1O	·	2.2	39.4*	·	·	-3.8
COc1cc2c(cc1OC)C(C)N(S(=O)(=O)c1cn(C)c(C)n1)CC2 (stereo unspecified)	·	-3.6	2.0	·	·	14.5
O=c1oc(/C=C/c2ccco2)nc2sc3c(c12)CCC3	63.4*	4.0	-6.5	1.2	0.1	-6.2
SMILES	Arbovirus inh	Wee1 degr inh	RBBP9 inh	Redox H2O2 prof	PKD1 inh	p97 ATPase inh
CC(C)CC(NC(=O)OC(C)(C)C)c1cn([C@@H](Cc2ccc(O)cc2)C(=O)N2CCN(C(=O)OC(C)(C)C)CC2)nn1 (stereo partly specified)	-2.1	3.1	-4.5	-0.2	-1.5	1.8
CC(=O)Nc1ccc(S(=O)(=O)NCc2ccc3c(c2)cc(C)n3C)cc1	-4.5	0.7	-6.3	-0.8	-2.9	17.4*
Cc1cc(C(=O)NN=C2CCCCC2)c2ccccc2n1	-0.3	3.9	0.0	0.6	-7.2	3.0
COc1cc(C(=O)Nc2cccc(-c3cn4cccnc4n3)c2)cc(OC)c1OC	-17.2	3.1	-4.0	-0.3	-11.7	0.5
COc1ccccc1C(=O)N/C(=N/c1nc(C)cc(C)n1)Nc1ccccc1	·	-0.8	2.3	·	·	-3.8
Cc1[nH]c2ccccc2c1C(=O)CSC(=S)N(C)C	-7.0	9.1*	-2.6	0.5	-4.5	4.4
CN1CCN(C(=S)NC(=O)c2ccc(Cl)cc2)CC1	81.5*	-1.7	-6.8	-0.6	-4.8	5.3
Cc1c(NC(=O)CN2CCN(c3ccc(F)cc3)CC2)c(=O)n(-c2ccccc2)n1C	5.2	-0.5	-12.1	-0.3	-9.4	1.1
O=C(NC1(C(F)(F)F)N=C2SCCN2C1=O)c1ccccc1F (stereo unspecified)	·	4.0	0.5	·	·	1.3
CC(C)(C)C(=O)Nc1ccc(-c2csnn2)cc1	·	10.8*	-9.9	·	·	4.8
Cc1nn(-c2ccccc2)c(Cl)c1/C=C1\SC(=S)N(C)C1=O	-8.7	14.9*	-7.2	1.6	-6.8	0.0
NS(=O)(=O)c1cnccc1Nc1ccc(Cl)c(Cl)c1	6.9	1.1	-5.3	-0.1	6.6	-0.6
CC1=C(C)[N+](=O)C2CCCCC2N1[O-] (stereo unspecified)	4.2	-2.4	-8.5	0.6	-5.0	-6.0
CCCCC(CC)CNC(=O)C1CC=CCC1C(=O)O (stereo unspecified)	3.5	0.2	-4.2	0.1	-10.4	3.1
O=C1CC(N2CCN(c3ccc(C(=O)c4ccc(F)cc4)cc3)CC2)C(=O)N1 (stereo unspecified)	11.4	8.9*	-7.2	-2.6	-8.4	-0.7
CC1CCCCN1S(=O)(=O)c1ccc2c(c1)CCN2C(=O)C1CCC1 (stereo unspecified)	-6.4	8.8*	5.5	-0.5	-2.2	-3.8
O=C(C(Cl)Cl)N1c2ccccc2OCC1c1ccccc1 (stereo unspecified)	-18.2	-2.2	-5.8	0.8	-14.9	-7.7
O=C(CCCCCn1c(=S)[nH]c2ccc(N3CCOCC3)cc2c1=O)NCc1cccc(Cl)c1	-11.2	5.8	-7.6	0.9	-7.2	-1.7
COC(=O)c1ccc(/C=N/NC(=S)NCCN2CCOCC2)cc1	-0.2	-2.0	-8.8	0.1	-10.1	3.4
COc1ccc(-c2csc(NC(=O)CN3C(=O)CCC3=O)n2)cc1OC	-12.7	10.7*	-5.8	0.3	6.1	0.9
O=C(O)c1cc(O)c2c(c1)C(=O)c1cccc(O)c1C2=O	2.3	-0.7	26.8*	5.6	5.0	11.8
CN(C)/N=C/C=C1\CCC/C(=C\c2ccc(F)c(F)c2)C1=O	4.1	10.4*	-10.8	-0.2	-9.7	3.9
CC1=NN2C(=N)/C(=C\c3ccc(SCc4ccccc4)o3)C(=O)N=C2S1	34.9*	-0.4	-1.9	0.8	-3.3	2.2
CC(=O)Nc1ccc(N(C(=O)c2ccco2)C(C(=O)NC2CCCC2)c2ccc(N3CCOCC3)cc2)cc1 (stereo unspecified)	0.4	1.9	-4.9	0.0	-7.2	1.5
O=C(O)c1c(NC(=O)c2cccc3ccccc23)sc2c1CCC2	54.9*	-0.6	-9.2	-14.6	-1.6	3.9
O=C(Nc1ccccc1SCC1CSc2nc3ccccc3c(=O)n21)c1ccccc1 (stereo unspecified)	3.9	1.1	-6.0	-2.7	-2.1	0.4

Screening data from PubChem.
